The source made the active and inactive calls. The rule behind the calls is not given here.
Key:
KG-1a [1] = test: Cytotoxicity against human KG-1a cells assessed as cell death incubated for 72 hrs by flow cytometry based Annexin V/7-AAD assay; assay type: functional
Summary of the method: (§1)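 Cell suspensions from confluent flasks (10^5 cells per well) exposed 72 h at 37°C, humidified 5% CO2, to compound over experimentally set concentration ranges, with drug-free controls. Cells harvested by centrifugation, Annexin V/7-AAD flow cytometry. Triplicate experiments; LC50 by non-linear regression of sigmoidal dose-response curves, mean ± SEM.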

HT-29 [2] = test: Cytotoxicity against human HT-29 cells assessed as cell death incubated for 72 hrs by flow cytometry based Annexin V/7-AAD assay; assay type: functional; settings: read-out: LC50 (the source's name); summary of the method: as §1
LNCaP = test: Cytotoxicity against human LNCaP cells assessed as cell death incubated for 72 hrs by flow cytometry based Annexin V/7-AAD assay; assay type: functional; settings: read-out: LC50 (the source's name); summary of the method: as §1
BXPC-3 = test: Cytotoxicity against human BXPC-3 cells assessed as cell death incubated for 72 hrs by MTS assay; assay type: functional; settings: read-out: LC50 (the source's name)
Summary of the method: (§2)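 Contracted MTS viability test (BxPC-3, MIA PaCa-2, HT-29, SW620), cells plated the day before dosing. 72 h exposure to 9 serial 3.16-fold dilutions, highest 198 μM, then MTS for 4 h at 37°C and absorbance read. Run in duplicate; LC50 (concentration giving 50% cell death) taken from curve fit as mean.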

MIA PaCa-2 = test: Cytotoxicity against human MIA PaCa-2 cells assessed as cell death incubated for 72 hrs by MTS assay; assay type: functional; settings: read-out: LC50 (the source's name); summary of the method: as §2
KG-1a [3] = test: Cytotoxicity against human KG-1a cells assessed as viable cells at 0.25 uM for 48 hrs by FITC-PE analysis (reference value: 3.9 to 4%); assay type: functional
Summary of the method: (§3)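 KG1a AML cells were kept in RPMI with 20% foetal calf serum and penicillin/streptomycin, then exposed to a wide concentration range of each nucleoside or ProTide. Cells were stained with anti-CD34 (FITC) and anti-CD38 (PE) and read by flow cytometry. The CD34⁺/CD38⁻ stem-cell subset was expressed as a percentage of viable cells. Results are the mean ±SEM of five independent experiments.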

KG-1a [4] = test: Cytotoxicity against human KG-1a cells assessed as viable cells at 0.5 uM for 48 hrs by FITC-PE analysis (reference value: 3.9%); assay type: functional; summary of the method: as §3
KG-1a [5] = test: Cytotoxicity against human KG-1a cells assessed as reduction in leukemic stem cells fraction up to 2.5 uM measured after 48 hrs by FACS assay; assay type: functional, cell-based; settings: dose microM <=2.5, time 48.0 hrs; summary of the method: as §3
KG-1a [6] = test: Cytotoxicity against human KG-1a cells assessed as viable cells at 1 uM for 48 hrs by FITC-PE analysis (reference value: 3.9 to 4%); assay type: functional; summary of the method: as §3
MDA-MB-231 = test: Cytotoxicity against human MDA-MB-231 cells incubated for 72 hrs by flow cytometry using Annexin V/7-AAD assay; assay type: functional; settings: read-out: LC50 (the source's name); summary of the method: as §1
HCT-116 = test: Cytotoxicity against human HCT-116 cells assessed as cell death incubated for 72 hrs by flow cytometry based Annexin V/7-AAD assay; assay type: functional; settings: read-out: LC50 (the source's name); summary of the method: as §1
SW-620 [7] = test: Cytotoxicity against human SW-620 cells assessed as cell death incubated for 72 hrs by MTS assay; assay type: functional; settings: read-out: LC50 (the source's name); summary of the method: as §2
SW-620 [8] = test: Potency index, ratio of 5-FU LC50 to test compound LC50 for human SW-620 cells incubated for 72 hrs by MTS assay; assay type: functional
Summary of the method: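 SW620 MTS assay: 72 h exposure to 9 serial 3.16-fold dilutions from 198 μM, MTS 4 h at 37°C, absorbance read, duplicate. LC50 from curve fit; index is 5-FU LC50 divided by test compound LC50.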

[9] = Metabolic stability in cryopreserved human hepatocytes assessed as half life at 1 uM for 60 mins by HPLC-MS/MS analysis; assay type: ADME, cell-based, Hepatocyte; settings: for t1/2: hepatocytes, 1 h, 1 µM
Summary of the method: (§4)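 Pooled cryopreserved human hepatocytes thawed, washed and resuspended in Krebs-Henseleit buffer pH 7.3. Compound at 1 μM final, incubated 0 and 60 min at 37°C/5% CO2. Quenched with acetonitrile, centrifuged; supernatant analysed by HPLC-MS/MS.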

[10] = Prodrug activation assessed as carboxypeptidase Y-mediated metabolism by measuring compound remaining within 10 mins by NMR analysis; assay type: ADME; settings: saccharomyces cerevisiae
Summary of the method: (§5)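 ProTide (3.5 mg) in acetone-d6 with Trizma buffer pH 7.6. Control 31P NMR taken, then carboxypeptidase Y (0.1 mg in Trizma) added. 31P NMR spectra (202 MHz, 25°C) collected with 64 scans every 7 min. Parent and metabolite A/C fractions followed by peak integration over time.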

[11] = Stability in human plasma assessed as half life; assay type: ADME, cell-free; settings: time <=24 hrs
[12] = Metabolic stability in cryopreserved human hepatocytes assessed as parent compound remaining at 1 uM for 60 mins by HPLC-MS/MS analysis; assay type: ADME, cell-based, Hepatocyte; summary of the method: as §4
KG-1a [13] = test: Potency index, ratio of FUDR LC50 to test compound LC50 for human KG-1a cells incubated for 72 hrs by flow cytometry using Annexin V/7-AAD assay; assay type: functional
Summary of the method: (§6)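 Annexin V/7-AAD flow cytometry after 72 h exposure at 37°C, 5% CO2, drug-free controls included, triplicate. LC50 by non-linear regression. Index is reference nucleoside LC50 (5-FU for HT-29, FUDR for KG1a) divided by test compound LC50.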

KG-1a [14] = test: Cytotoxicity against human KG-1a cells assessed as reduction in leukemic stem cells fraction >= 0.25 uM measured after 48 hrs by FACS assay; assay type: functional, cell-based; settings: dose microM >=0.25, time 48.0 hrs
[15] = Prodrug activation assessed as carboxypeptidase Y-mediated metabolite A release measured upto 120 mins by NMR analysis; assay type: ADME; settings: saccharomyces cerevisiae, 2 h; summary of the method: as §5
[16] = Prodrug activation assessed as carboxypeptidase Y-mediated metabolite C release measured upto 120 mins by NMR analysis; assay type: ADME; settings: saccharomyces cerevisiae, 2 h; summary of the method: as §5
KG-1a [17] = test: Cytotoxicity against human KG-1a cells assessed as reduction in leukemic stem cells fraction at >= 0.07 uM after 48 hrs by FACS assay; assay type: functional, cell-based; settings: dose microM >=0.07, time 48.0 hrs; summary of the method: as §3
KG-1a [18] = test: Cytotoxicity against human KG-1a cells assessed as reduction in leukemic stem cells fraction up to 5 uM measured after 48 hrs by FACS assay; assay type: functional, cell-based; settings: dose microM <=5, time 48.0 hrs
HT-29 [19] = test: Potency index, ratio of 5-FU LC50 to test compound LC50 for human HT-29 cells for 72 hrs by flow cytometry using Annexin V/7-AAD assay; assay type: functional; summary of the method: as §6
[20] = Prodrug activation assessed as carboxypeptidase Y-mediated metabolite A release measured within 10 mins by NMR analysis; assay type: ADME; settings: saccharomyces cerevisiae; summary of the method: as §5
[21] = Drug uptake in human KG-1a cell leukemic stem cells fraction assessed as intracellular accumulation at 1 uM treated for 1 hr by mass spectrometry analysis; assay type: ADME
Summary of the method: (§7)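 KG1a cells (5×10^6, DMEM + 10% FCS) exposed to 1 μM compound for 1 h, harvested, then FACS-sorted into CD34+/CD38− LSC and CD34+/CD38+ bulk fractions. Pellets lysed; intracellular triphosphate quantified by mass spectrometry against a nucleoside standard curve. Five independent experiments in triplicate, mean ± SEM.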

[22] = Drug uptake in human KG-1a cell bulk tumor fraction assessed as intracellular accumulation at 1 uM treated for 1 hr by mass spectrometry analysis; assay type: ADME; summary of the method: as §7

Work on `Nc1ccn([C@@H]2O[C@H](CO)[C@@H](O)C2(F)F)c(=O)n1` [GEMCITABINE] yielded an LC50 (KG-1a [1]) of 1800 nM, a CC50 (HT-29 [2]; Homo sapiens, HT-29, 72 h) of 700 nM and a CC50 (LNCaP) of 2800 nM. The CC50 (BXPC-3) was 740 nM, the CC50 (MIA PaCa-2) was 10 nM and the Activity (KG-1a [3]) was 4.1%. For the same molecule, the Activity (KG-1a [4]) was 3.9%, the Activity (KG-1a [5]) was “inactive” and the Activity (KG-1a [6]) was 3.8%.

With `C[C@H](NP(=O)(OC[C@H]1O[C@@H](n2cc(F)c(=O)[nH]c2=O)C[C@@H]1O)Oc1cccc2ccccc12)C(=O)OCc1ccccc1` (stereo in doubt; form 3) [FOSIFLOXURIDINE NAFALBENAMIDE] the LC50 (KG-1a [1]; 72 h) was 55 nM, the CC50 (MDA-MB-231; 72 h) was 2500 nM and the CC50 (HCT-116; 72 h) was 2600 nM. The CC50 (HT-29 [2]; 72 h) was 1500 nM, the CC50 (SW-620 [7]; 72 h) was 1460 nM and the RatioLC50 (SW-620 [8]) was 4. It also gave a t1/2 [9] of 47 min and an Activity [10] of 28%.

Work on `C[C@H](NP(=O)(OC[C@H]1O[C@@H](n2cc(F)c(=O)[nH]c2=O)C[C@@H]1O)Oc1cccc2ccccc12)C(=O)OCc1ccccc1` (stereo in doubt; form 1) [FOSIFLOXURIDINE NAFALBENAMIDE] yielded an LC50 (KG-1a [1]; 72 h) of 53 nM, a CC50 (MDA-MB-231; Homo sapiens, MDA-MB-231, 72 h) of 2800 nM and a CC50 (HCT-116; Homo sapiens, HCT-116, 72 h) of 3100 nM. For the same molecule, the CC50 (HT-29 [2]; Homo sapiens, HT-29, 72 h) was 1700 nM, the CC50 (SW-620 [7]; Homo sapiens, SW-620, 72 h) was 1840 nM and the half-life [11] was 582 min. It also gave a half-life at 1 µM ([9]; cryopreserved hepatocytes) of 34 min, a remaining at 1 h, 1 µM ([12]; cryopreserved hepatocytes, read-out: Stability) of 30% and a RatioLC50 (KG-1a [13]) of 23.

`C[C@H](N[P@@](=O)(OC[C@H]1O[C@@H](n2ccc(N)nc2=O)C(F)(F)[C@@H]1O)Oc1ccccc1)C(=O)OCc1ccccc1` gave an LC50 (KG-1a [1]) of 250 nM, a CC50 (HT-29 [2]; Homo sapiens, HT-29, 72 h) of 1000 nM and a CC50 (LNCaP) of 3400 nM. The CC50 (BXPC-3) was 1290 nM, the CC50 (MIA PaCa-2) was 190 nM and the Activity (KG-1a [14]) was “Active”. For the same molecule, the Drug metabolism [15] was “Metabolite_Notdetected” and the Drug metabolism [16] was “Metabolite_Detected”.

With `C[C@H](NP(=O)(OC[C@H]1O[C@@H](n2cc(F)c(=O)[nH]c2=O)C[C@@H]1O)Oc1cccc2ccccc12)C(=O)OCc1ccccc1` (stereo in doubt; form 2) the Activity (KG-1a [17]) was “Active”.

With `O=c1[nH]cc(F)c(=O)[nH]1` [FLUOROURACIL] the LC50 (KG-1a [1]) was 1400 nM, the CC50 (MDA-MB-231; Homo sapiens, MDA-MB-231, 72 h) was 12600 nM and the CC50 (HCT-116; Homo sapiens, HCT-116, 72 h) was 3700 nM. For the same molecule, the CC50 (HT-29 [2]; Homo sapiens, HT-29, 72 h) was 5500 nM, the CC50 (SW-620 [7]; Homo sapiens, SW-620, 72 h) was 7980 nM and the half-life [11] was 8 min. The Activity (KG-1a [18]) was “inactive”.

With `C[C@H](NP(=O)(OC[C@H]1O[C@@H](n2cc(F)c(=O)[nH]c2=O)C[C@@H]1O)Oc1cccc2ccccc12)C(=O)OCc1ccccc1` (stereo in doubt; form 3) the Activity (KG-1a [17]) was “Active”.

Work on `C[C@H](NP(=O)(OC[C@H]1O[C@@H](n2cc(F)c(=O)[nH]c2=O)C[C@@H]1O)Oc1cccc2ccccc12)C(=O)OCc1ccccc1` (stereo in doubt; form 2) [FOSIFLOXURIDINE NAFALBENAMIDE] yielded a RatioLC50 (HT-29 [19]) of 13, an LC50 (KG-1a [1]; 72 h) of 52 nM and a CC50 (MDA-MB-231; 72 h) of 3600 nM. For the same molecule, the CC50 (HCT-116; 72 h) was 4300 nM, the CC50 (HT-29 [2]; 72 h) was 2100 nM and the CC50 (SW-620 [7]; 72 h) was 2370 nM. For the same molecule, the t1/2 [9] was 53 min, the Stability ([12]; hepatocytes, 1 h, 1 µM) was 40% and the Drug metabolism [20] was “Metabolite_Detected”.

For `C[C@H](N[P@](=O)(OC[C@H]1O[C@@H](n2ccc(N)nc2=O)C(F)(F)[C@@H]1O)Oc1ccccc1)C(=O)OCc1ccccc1`, the LC50 (KG-1a [1]) was 310 nM, the CC50 (HT-29 [2]; Homo sapiens, HT-29, 72 h) was 1500 nM and the CC50 (LNCaP) was 2600 nM. For the same molecule, the CC50 (BXPC-3) was 2440 nM, the CC50 (MIA PaCa-2) was 30 nM and the Activity (KG-1a [14]) was “Active”.

With `C[C@H](NP(=O)(OC[C@H]1O[C@@H](n2ccc(N)nc2=O)C(F)(F)[C@@H]1O)Oc1ccccc1)C(=O)OCc1ccccc1` (some centres undefined) [FOSGEMCITABINE PALABENAMIDE] the LC50 (KG-1a [1]) was 280 nM, the CC50 (HT-29 [2]; Homo sapiens, HT-29, 72 h) was 1300 nM and the CC50 (LNCaP) was 3100 nM. The CC50 (BXPC-3) was 2290 nM, the CC50 (MIA PaCa-2) was 100 nM and the half-life [11] was 498 min. For the same molecule, the Activity (KG-1a [3]) was 2.7%, the Activity (KG-1a [4]) was 2.5% and the Drug uptake [21] was “Active”. For the same molecule, the Drug uptake [22] was “Active” and the Activity (KG-1a [6]) was 1.9%.

— ChEMBL document CHEMBL5029146, “Single Diastereomers of the Clinical Anticancer ProTide Agents NUC-1031 and NUC-3373 Preferentially Target Cancer Stem Cells In Vitro” (J Med Chem, 2021)
